Measured values reported in ChEMBL document CHEMBL1154874, “6-Substituted 2-(N-trifluoroacetylamino)imidazopyridines induce cell cycle arrest and apoptosis in SK-LU-1 human cancer cell line” (Eur J Med Chem, 2010).
Active and inactive are the calls of the source. The calls are words filed in the database; no cut-off is given here.

Legend:
[1] = tested on: HCT-15; test: Cytotoxicity against human HCT15 cells assessed as cell growth inhibition at 50 uM after 48 hrs by SRB assay; format: functional; conditions: for inhibition of growth at 50 µM: HCT-15, 48 h, read-out: GI
How it was run: (§1)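 Cells in RPMI-1640/10% FBS/2 mM L-glutamine at 37 °C, 5% CO₂, seeded at 5000 cells/well and treated 24 h later for 48 h. Growth read by SRB (TCA fixation, 0.4% SRB, Tris solubilization, OD 515 nm).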

[2] = tested on: U-251; test: Cytotoxicity against human U251 cells assessed as cell growth inhibition at 50 uM after 48 hrs by SRB assay; format: functional; conditions: U-251, 48 h, read-out: GI; how it was run: as §1
[3] = tested on: K562; test: Cytotoxicity against human K562 cells assessed as cell growth inhibition at 50 uM after 48 hrs by SRB assay; format: functional; conditions: K562, 48 h, read-out: GI; how it was run: as §1
[4] = tested on: HCT-15; test: Cytotoxicity against human HCT15 cells after 48 hrs by SRB assay; format: functional, cell-based; conditions: HCT-15, 48 h
How it was run: (§2)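 Compounds dissolved in DMSO. Cells grown in RPMI-1640 with 10% FBS and 2 mM L-glutamine at 37 °C under 5% CO₂. Seeded from 70% confluent flasks at 5000 cells/well, treated 24 h after seeding for 48 h. Fixed in situ with cold 50% TCA for 1 h at 4 °C, stained with 0.4% SRB, dye solubilized in 10 mM unbuffered Tris base, OD read at 515 nm.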

[5] = tested on: K562; test: Cytotoxicity against human K562 cells after 48 hrs by SRB assay; format: functional, cell-based; conditions: K562, 48 h; how it was run: as §2
[6] = tested on: MCF7; test: Cytotoxicity against human MCF7 cells assessed as cell growth inhibition at 50 uM after 48 hrs by SRB assay; format: functional; conditions: MCF7, 48 h, read-out: GI; how it was run: as §1
[7] = tested on: U-251; test: Cytotoxicity against human U251 cells after 48 hrs by SRB assay; format: functional, cell-based; conditions: U-251, 48 h; how it was run: as §2
[8] = tested on: PC-3; test: Cytotoxicity against human PC3 cells assessed as cell growth inhibition at 50 uM after 48 hrs by SRB assay; format: functional; conditions: PC-3, 48 h, read-out: GI; how it was run: as §1
[9] = tested on: SK-LU-1; test: Cytotoxicity against human SK-LU-1 cells assessed as cell growth inhibition at 50 uM after 48 hrs by SRB assay; format: functional; conditions: SK-LU-1, 48 h, read-out: GI; how it was run: as §1
[10] = tested on: SK-LU-1; test: Cytotoxicity against human SK-LU-1 cells after 48 hrs by SRB assay; format: functional, cell-based; conditions: SK-LU-1, 48 h; how it was run: as §2
[11] = tested on: MCF7; test: Cytotoxicity against human MCF7 cells after 48 hrs by SRB assay; format: functional, cell-based; conditions: MCF7, 48 h; how it was run: as §2
[12] = tested on: PC-3; test: Cytotoxicity against human PC3 cells after 48 hrs by SRB assay; format: functional, cell-based; conditions: PC-3, 48 h; how it was run: as §2
[13] = tested on: MCF7; test: Cell cycle arrest in human MCF7 cells assessed as accumulation at G2/M phase at 2 times IC50 concentration after 24 hrs using propidium iodide staining by flow cytometry relative to control; format: functional
How it was run: (§3)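 Log-phase cells seeded in RPMI-1640 + 10% FBS at 1×10⁶ per 10 cm dish, attached 24 h at 37 °C, then exposed to compound (DMSO solvent control) for 24 h. Harvested with PBS-EDTA, washed, fixed in ice-cold 70% ethanol at −20 °C for 24–48 h, stained with propidium iodide and analysed by FACScan flow cytometry. Three independent experiments, mean ± SD; P < 0.05 versus DMSO.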

[14] = tested on: SK-LU-1; test: Induction of apoptosis in human SK-LU-1 cells assessed as late apoptotic cells at 2 times IC50 concentration after 48 hrs using annexin V-propidium iodide staining by flow cytometry; format: functional, cell-based
How it was run: (§4)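 SK-LU-1 cells treated 48 h with compounds at 2×IC50 or with DMSO as control. Labelled with FITC-annexin V and propidium iodide in binding buffer and analysed on a FACScan flow cytometer. Annexin V-only cells were scored as early apoptotic and annexin V/PI double-stained cells as late apoptotic. Values are means of three independent experiments.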

[15] = tested on: SK-LU-1; test: Induction of apoptosis in human SK-LU-1 cells assessed as early apoptotic cells at 2 times IC50 concentration after 48 hrs using annexin V-propidium iodide staining by flow cytometry; format: functional, cell-based; how it was run: as §4
[16] = tested on: SK-LU-1; test: Induction of apoptosis in human SK-LU-1 cells assessed as appearance of phosphatidylserine residues at 2 times IC50 concentration after 48 hrs by flow cytometry; format: functional; how it was run: as §4
[17] = tested on: MCF7; test: Cell cycle arrest in human MCF7 cells assessed as accumulation at G0/G1 phase at 2 times IC50 concentration after 24 hrs using propidium iodide staining by flow cytometry relative to control; format: functional; how it was run: as §3
[18] = tested on: MCF7; test: Cell cycle arrest in human MCF7 cells assessed as accumulation at S phase at 2 times IC50 concentration after 24 hrs using propidium iodide staining by flow cytometry relative to control; format: functional; how it was run: as §3
[19] = tested on: SK-LU-1; test: Cell cycle arrest in human SK-LU-1 cells assessed as accumulation at G0/G1 phase at 2 times IC50 concentration after 24 hrs using propidium iodide staining by flow cytometry relative to control; format: functional; how it was run: as §3
[20] = tested on: SK-LU-1; test: Cell cycle arrest in human SK-LU-1 cells assessed as accumulation at S phase at 2 times IC50 concentration after 24 hrs using propidium iodide staining by flow cytometry relative to control; format: functional; how it was run: as §3
[21] = tested on: SK-LU-1; test: Cell cycle arrest in human SK-LU-1 cells assessed as accumulation at G2/M phase at 2 times IC50 concentration after 24 hrs using propidium iodide staining by flow cytometry relative to control; format: functional; how it was run: as §3

| Structure (SMILES) | inhibition of growth at 50 µM [1] [%] | inhibition of growth at 50 µM [2] [%] | inhibition of growth at 50 µM [3] [%] | IC50 [4] [µM] | IC50 [5] [µM] | inhibition of growth at 50 µM [6] [%] | IC50 [7] [µM] | inhibition of growth at 50 µM [8] [%] | inhibition of growth at 50 µM [9] [%] | IC50 [10] [µM] | IC50 [11] [µM] | IC50 [12] [µM] | Activity [13] [%] | Activity [16] [%] | Activity [17] [%] | Activity [18] [%] | Activity [19] [%] | Activity [20] [%] | Activity [21] [%] | further results |
| --- | --- | --- | --- | --- | --- | --- | --- | --- | --- | --- | --- | --- | --- | --- | --- | --- | --- | --- | --- | --- |
| O=C(c1ccc(C(F)(F)F)c(F)c1)c1ccc2nc(NC(=O)C(F)(F)F)cn2c1 | 59.2 | 38.4 | 50.1 | 57.1 | 83.2 | 56.5 | 84.2 | 32.6 | 48.3 | 57.1 | 50.8 |  |  |  |  |  |  |  |  |  |
| O=C(c1ccc2nc(NC(=O)C(F)(F)F)cn2c1)c1ccc(C(F)(F)F)cc1F | 100 | 80.1 | 90.2 | 25 | 56.6 | 97.2 | 52.3 | 92.6 | 100 | 35.1 | 24.9 | 28 |  |  |  |  |  |  |  |  |
| Cc1ccc(F)c(C(=O)c2ccc3nc(NC(=O)C(F)(F)F)cn3c2)c1 | 91.2 | 61.5 | 92.6 | 10.5 | 10.9 | 66.3 | 51.9 | 59.2 | 71.7 | 11.2 | 10.7 | 36.3 | 13.4 | 20 | 74 | 7.1 | 10.4 | 21.2 |  | Activity [14]: Active; Activity [15]: Active |
| Cn1cc(C(=O)c2ccc3nc(NC(=O)C(F)(F)F)cn3c2)c2ccccc21 | 78 | 92.7 | 95.5 | 65.1 | 54.6 | 80.4 | 27.8 | 63.7 | 69.2 | 24.8 | 44.3 |  | 20.2 | 24.1 | 70.6 | 6.3 | 32.9 | 14.7 | 47.5 | Activity [14]: Active; Activity [15]: Active |
| Cc1ccc(C(=O)c2ccc3nc(NC(=O)C(F)(F)F)cn3c2)cc1F | 65.5 | 37.9 | 52.2 |  |  | 57.3 |  | 30.7 | 81.5 |  |  |  | 18.1 | 39.5 | 63.5 | 14.5 | 22.6 | 16.2 | 60.6 |  |
| O=C(c1ccc2nc(NC(=O)C(F)(F)F)cn2c1)c1ncc[nH]1 | 47.8 | 80.2 | 88.3 | 56.8 | 51.5 | 60.7 | 37.7 | 58.1 | 97.5 | 25.1 | 42.4 | 52.3 |  |  |  |  |  |  |  |  |
| O=C(Nc1cn2cc(I)ccc2n1)C(F)(F)F | 56.3 | 20.8 | 33.1 |  |  | 36.7 |  | 50.9 | 25.6 |  |  |  |  |  |  |  |  |  |  |  |
| O=C(c1ccc2nc(NC(=O)C(F)(F)F)cn2c1)c1cc(C(F)(F)F)ccc1F | 91.7 | 59.3 | 88 |  |  | 65.1 |  | 61.5 | 70.5 |  |  |  |  |  |  |  |  |  |  |  |
| Cn1ccnc1C(=O)c1ccc2nc(NC(=O)C(F)(F)F)cn2c1 |  | 11.9 | 45.3 |  |  | 30.8 |  | 6.1 | 29.2 |  |  |  |  |  |  |  |  |  |  | growth inhibition (GI) [1]: inactive |
| Cn1cnc2c(NCc3ccccc3)nc(NCCO)nc21 [OLOMOUCINE] | 28.9 | 32 | 19.8 | 62.5 | 89.3 | 37.6 | 81.5 | 22.7 | 36.9 | 68.1 | 55.9 | 81 | 23.2 |  | 60.6 | 15 | 44.2 | 19.7 | 31.8 |  |
